Results published in ChEMBL document CHEMBL4371075, “α-Amino Diphenyl Phosphonates as Novel Inhibitors of Escherichia coli ClpP Protease” (J Med Chem, 2019).
Blank lines part the entries; values can stand above or below the compound they belong to.

Biological target: ATP-dependent Clp protease proteolytic subunit (Escherichia coli (strain K12)) (UniProt P0A6G7)
Assay: Inhibition of Escherichia coli C-terminal His6-tagged ClpP expressed Escherichia coli SG1146a at 200 uM using Suc-LY-AMC as substrate preincubated for 10 mins followed by substrate addition and measured over 1 hr by fluorescence assay relative to control
In short: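 E. coli ClpP (625 nM) in 100 mM NaCl, 100 mM Hepes pH 7.5, 0.05% Brij 35, preincubated with compound (200 µM final, triplicates) 10 min at 30 °C. Suc-LY-AMC added (75 µM), fluorescence (ex 350/em 435 nm) followed over 1 h at 30 °C. Inhibition relative to 2% DMSO vehicle; Z-LY-CMK (200 µM) positive control; plates valid at Z' > 0.6.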

Sequence of ATP-dependent Clp protease proteolytic subunit (Escherichia coli (strain K12)) (P0A6G7 whole entry): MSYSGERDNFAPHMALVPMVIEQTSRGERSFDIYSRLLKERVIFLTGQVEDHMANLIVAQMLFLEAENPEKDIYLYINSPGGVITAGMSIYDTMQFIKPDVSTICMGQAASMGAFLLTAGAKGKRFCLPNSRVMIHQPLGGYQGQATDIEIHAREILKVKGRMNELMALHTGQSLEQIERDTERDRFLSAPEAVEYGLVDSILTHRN

Structure (SMILES): N=C(N)N1CCC(C(NC(=O)/C=C/c2ccccc2)P(=O)(Oc2ccccc2)Oc2ccccc2)CC1 (stereo unspecified)
- inhibition: 18%

- inhibition: < 1%
Structure (SMILES): N#C[C@H](Cc1ccc(O)cc1)NC(=O)OCc1ccccc1

Structure (SMILES): [N-]=[N+]=NCCOCCOC(=O)NC(Cc1ccc(NC(=N)N)cc1)P(=O)(Oc1ccccc1)Oc1ccccc1 (stereo unspecified)
- inhibition: 68%

Structure (SMILES): COC(=O)NC(c1cccc2c([N+](=O)[O-])cccc12)P(=O)(Oc1ccccc1)Oc1ccccc1 (stereo unspecified)
- inhibition: 17%

Structure (SMILES): Nc1ccc2cc(C(NC(=O)OCc3ccccc3)P(=O)(Oc3ccccc3)Oc3ccccc3)ccc2c1 (stereo unspecified)
- inhibition: < 1%

Structure (SMILES): COc1ccc(CC(=O)NC(C2CCN(C(=N)N)CC2)P(=O)(Oc2ccccc2)Oc2ccccc2)cc1 (stereo unspecified)
- inhibition: 13%

Structure (SMILES): N=C(N)N1CCC(C(NC(=O)C#Cc2ccc3c(c2)OCO3)P(=O)(Oc2ccccc2)Oc2ccccc2)CC1 (stereo unspecified)
- inhibition: 24%

Structure (SMILES): O=C(NC(c1cccc([N+](=O)[O-])c1)P(=O)(Oc1ccccc1)Oc1ccccc1)OCc1ccccc1 (stereo unspecified)
- inhibition: 6%

Structure (SMILES): O=C(NC(Cc1ccc(O)cc1)P(=O)(O)Oc1ccccc1)OCc1ccccc1 (stereo unspecified)
- inhibition: 11%

Structure (SMILES): Nc1cccc(C(NC(=O)OCc2ccc3c(c2)OCO3)P(=O)(Oc2ccccc2)Oc2ccccc2)c1 (stereo unspecified)
- inhibition: 20%

Structure (SMILES): CC(=O)Nc1ccc(OP(=O)(Oc2ccc(NC(C)=O)cc2)C(Cc2ccccc2)NC(=O)OCc2ccccc2)cc1 (stereo unspecified)
- inhibition: 9%

Structure (SMILES): Nc1ccc(C(NC(=O)OCCOc2ccccc2)P(=O)(Oc2ccccc2)Oc2ccccc2)cc1 (stereo unspecified)
- inhibition: 1%

Structure (SMILES): COP(=O)(Oc1ccccc1)C(Cc1ccc(O)cc1)NC(=O)OCc1ccccc1 (stereo unspecified)
- inhibition: 14%

Structure (SMILES): COC(=O)NC(Cc1ccc(NC(=N)N)cc1)P(=O)(Oc1ccccc1)Oc1ccccc1 (stereo unspecified)
- inhibition: 27%

Structure (SMILES): O=C(NC(COCc1ccccc1)P(=O)(Oc1ccccc1)Oc1ccccc1)OCc1ccccc1 (stereo unspecified)
- inhibition: 4%

Structure (SMILES): COC(=O)NC(Cc1ccc(C(F)(F)F)cc1)P(=O)(Oc1ccc(NC(C)=O)cc1)Oc1ccc(NC(C)=O)cc1 (stereo unspecified)
- inhibition: 20%

Structure (SMILES): O=C(NC(c1ccc2c(c1)OCO2)P(=O)(Oc1ccccc1)Oc1ccccc1)OCc1ccccc1 (stereo unspecified)
- inhibition: 6%

Structure (SMILES): COC(=O)NC(c1cccc(C(=N)N)c1)P(=O)(Oc1ccccc1)Oc1ccccc1 (stereo unspecified)
- inhibition: 30%

Structure (SMILES): O=C(NC(C1CCNCC1)P(=O)(Oc1ccccc1)Oc1ccccc1)OCc1ccccc1 (stereo unspecified)
- inhibition: 30%

Structure (SMILES): O=C(NC(c1ccc2ccccc2c1)P(=O)(Oc1ccccc1)Oc1ccccc1)OCc1ccccc1 (stereo unspecified)
- inhibition: 51%

Structure (SMILES): O=C(NC(c1ccc(NC(=O)C(F)(F)F)cc1)P(=O)(Oc1ccccc1)Oc1ccccc1)OCc1ccccc1 (stereo unspecified)
- inhibition: 15%

Structure (SMILES): CN(C)c1ccc(C(NC(=O)OCc2ccccc2)P(=O)(Oc2ccccc2)Oc2ccccc2)c2ccccc12 (stereo unspecified)
- inhibition: < 1%

- inhibition: < 1%
Structure (SMILES): N#C[C@H](Cc1ccccc1)NC(=O)OCc1ccccc1

Structure (SMILES): NCCOc1ccc(C(NC(=O)OCc2ccccc2)P(=O)(Oc2ccccc2)Oc2ccccc2)cc1 (stereo unspecified)
- inhibition: 15%

Structure (SMILES): N=C(N)N1CCC(C(NS(=O)(=O)CCOc2ccccc2)P(=O)(Oc2ccccc2)Oc2ccccc2)CC1 (stereo unspecified)
- inhibition: 27%

Structure (SMILES): N=C(NO)c1cccc(C(Nc2ncccn2)P(=O)(Oc2ccccc2)Oc2ccccc2)c1 (stereo unspecified)
- inhibition: 23%

Structure (SMILES): N=C(N)N1CCC(C(NC(=O)/C=C\c2ccccc2)P(=O)(Oc2ccccc2)Oc2ccccc2)CC1 (stereo unspecified)
- inhibition: 11%

Structure (SMILES): CN(C)c1ccc(C(NC(=O)OCc2ccccc2)P(=O)(Oc2ccccc2)Oc2ccccc2)cc1NS(C)(=O)=O (stereo unspecified)
- inhibition: 46%

Structure (SMILES): N=C(N)Nc1ccc(C(NC(=O)OCc2c(F)c(F)c(F)c(F)c2F)P(=O)(Oc2ccccc2)Oc2ccccc2)cc1 (stereo unspecified)
- inhibition: 48%

Structure (SMILES): O=C(NC(Cc1ccccc1)P(=O)(Oc1ccccc1)Oc1ccccc1)OCc1ccccc1 (stereo unspecified)
- inhibition: 7%

Structure (SMILES): N=C(N)N1CCC(C(NC(=O)c2ccco2)P(=O)(Oc2ccccc2)Oc2ccccc2)CC1 (stereo unspecified)
- inhibition: 24%

Structure (SMILES): O=C(NC(c1cccc2ccccc12)P(=O)(Oc1ccccc1)Oc1ccccc1)OCc1ccccc1 (stereo unspecified)
- inhibition: 6%

Structure (SMILES): N=C(N)NCCCC(NC(=O)OCc1ccccc1)P(=O)(Oc1ccccc1)Oc1ccccc1 (stereo unspecified)
- inhibition: 15%

Structure (SMILES): CS(=O)(=O)Nc1ccc(CCC(NC(=O)OCc2ccccc2)P(=O)(Oc2ccccc2)Oc2ccccc2)cc1 (stereo unspecified)
- inhibition: 10%

Structure (SMILES): O=C(NC(Cc1cccc(O)c1)P(=O)(Oc1ccccc1)Oc1ccccc1)OCc1ccccc1 (stereo unspecified)
- inhibition: 3%

Structure (SMILES): COC(=O)NC(Cc1cccc(C(F)(F)F)c1)P(=O)(Oc1ccccc1)Oc1ccccc1 (stereo unspecified)
- inhibition: 4%

Structure (SMILES): O=C(NC(Cc1ccc(O)cc1)P(=O)(Oc1ccccc1)Oc1ccccc1)OCc1ccccc1 (stereo unspecified)
- inhibition: < 1%

Structure (SMILES): NCCOC(=O)NC(c1ccc(NC(=O)C(F)(F)F)cc1)P(=O)(Oc1ccccc1)Oc1ccccc1 (stereo unspecified)
- inhibition: 73%

Structure (SMILES): CC(=O)Nc1ccc(C(NC(=O)OCc2ccccc2)P(=O)(Oc2ccccc2)Oc2ccccc2)cc1 (stereo unspecified)
- inhibition: 8%

Structure (SMILES): CSCCC(NC(=O)[C@H](CCCCN)NC(=O)OCc1ccccc1)P(=O)(Oc1ccccc1)Oc1ccccc1 (stereo partly specified)
- inhibition: 4%

Structure (SMILES): N=C(N)N1CCC(C(Nc2ncc(-c3ccccc3)cn2)P(=O)(Oc2ccccc2)Oc2ccccc2)CC1 (stereo unspecified)
- inhibition: 12%

Structure (SMILES): Nc1ccc(C(NC(=O)OCc2c(F)c(F)c(F)c(F)c2F)P(=O)(Oc2ccccc2)Oc2ccccc2)cc1 (stereo unspecified)
- inhibition: 28%

Structure (SMILES): COc1ccc(CC(NC(=O)OCc2ccccc2)P(=O)(Oc2ccccc2)Oc2ccccc2)cc1 (stereo unspecified)
- inhibition: 6%

Structure (SMILES): Nc1ccc(C(NC(=O)OCCCC(F)(F)F)P(=O)(Oc2ccccc2)Oc2ccccc2)cc1 (stereo unspecified)
- inhibition: < 1%

Structure (SMILES): N=C(N)Nc1ccc(C(NS(=O)(=O)c2ccc(C(F)(F)F)cc2)P(=O)(Oc2ccccc2)Oc2ccccc2)cc1 (stereo unspecified)
- inhibition: 27%

- inhibition: 8%
Structure (SMILES): N#C[C@@H](NC(=O)OCc1ccccc1)c1cccc(N)c1

Structure (SMILES): O=C(NC(CCc1ccccc1)P(=O)(Oc1ccccc1)Oc1ccccc1)OCc1ccccc1 (stereo unspecified)
- inhibition: < 1%

Structure (SMILES): N=C(N)Nc1cccc2c(C(NC(=O)OCc3ccccc3)P(=O)(Oc3ccccc3)Oc3ccccc3)cccc12 (stereo unspecified)
- inhibition: 38%

- inhibition: 13%
Structure (SMILES): CC(C)C[C@H](NC(=O)OCc1ccccc1)C(=O)N[C@H](C#N)Cc1ccc(O)cc1

Structure (SMILES): O=C(NC(c1ccc2cc(O)ccc2c1)P(=O)(Oc1ccccc1)Oc1ccccc1)OCc1ccccc1 (stereo unspecified)
- inhibition: < 1%

Structure (SMILES): COC(=O)NC(c1cccc(N)c1)P(=O)(Oc1ccccc1)Oc1ccccc1 (stereo unspecified)
- inhibition: 7%

Structure (SMILES): N=C(N)N1CCC(C(NC(=O)/C=C/c2ccc3c(c2)OCO3)P(=O)(Oc2ccccc2)Oc2ccccc2)CC1 (stereo unspecified)
- inhibition: 4%

Structure (SMILES): CC(NC(=O)OCc1ccccc1)P(=O)(Oc1ccccc1)Oc1ccccc1 (stereo unspecified)
- inhibition: 3%

Structure (SMILES): N=C(N)Nc1ccc(C(NC(=O)OCc2ccccc2)P(=O)(Oc2ccccc2)Oc2ccccc2)cc1 (stereo unspecified)
- inhibition: 29%

Structure (SMILES): O=C(NC(c1cc([N+](=O)[O-])ccc1Cl)P(=O)(Oc1ccccc1)Oc1ccccc1)OCc1ccccc1 (stereo unspecified)
- inhibition: 6%

Structure (SMILES): N=C(N)N1CC(C(Nc2ncccn2)P(=O)(Oc2ccccc2)Oc2ccccc2)C1 (stereo unspecified)
- inhibition: 12%

Structure (SMILES): O=C(NC(Cc1ccc(F)cc1)P(=O)(Oc1ccccc1)Oc1ccccc1)OCc1ccccc1 (stereo unspecified)
- inhibition: 13%

Structure (SMILES): O=C(NC(c1ccc2occc2c1)P(=O)(Oc1ccccc1)Oc1ccccc1)OCc1ccccc1 (stereo unspecified)
- inhibition: 6%

Structure (SMILES): CC(=O)Nc1ccc(OP(=O)(Oc2ccc(NC(C)=O)cc2)C(Cc2ccc(C(F)(F)F)cc2)NC(=O)OCc2ccccc2)cc1 (stereo unspecified)
- inhibition: 1%

Structure (SMILES): Cc1ccc(CC(NC(=O)OCc2ccccc2)P(=O)(Oc2ccccc2)Oc2ccccc2)cc1 (stereo unspecified)
- inhibition: 7%

Structure (SMILES): N#Cc1cc(C(NC(=O)OCc2ccccc2)P(=O)(Oc2ccccc2)Oc2ccccc2)ccc1N1CCNCC1 (stereo unspecified)
- inhibition: 10%

Structure (SMILES): O=C(NC(c1ccc([N+](=O)[O-])cc1)P(=O)(Oc1ccccc1)Oc1ccccc1)OCc1ccccc1 (stereo unspecified)
- inhibition: 71%

Structure (SMILES): O=C(NC(c1cccnc1)P(=O)(Oc1ccccc1)Oc1ccccc1)OCc1ccccc1 (stereo unspecified)
- inhibition: 27%

Structure (SMILES): N=C(N)Nc1ccc(CC(NC(=O)OCc2c(F)c(F)c(F)c(F)c2F)P(=O)(Oc2ccccc2)Oc2ccccc2)cc1 (stereo unspecified)
- inhibition: 25%

Structure (SMILES): NCC1CCC(C(NC(=O)OCc2ccccc2)P(=O)(Oc2ccccc2)Oc2ccccc2)CC1 (stereo unspecified)
- inhibition: 15%

Structure (SMILES): O=C(NC(Cc1ccc2ccccc2c1)P(=O)(Oc1ccccc1)Oc1ccccc1)OCc1ccccc1 (stereo unspecified)
- inhibition: < 1%

Structure (SMILES): N#Cc1cccc(C(NC(=O)OCc2ccccc2)P(=O)(Oc2ccccc2)Oc2ccccc2)c1 (stereo unspecified)
- inhibition: 15%

Structure (SMILES): CC(=O)Nc1ccc(OP(=O)(Oc2ccc(NC(C)=O)cc2)C(NC(=O)OCc2ccccc2)c2cccc(N)c2)cc1 (stereo unspecified)
- inhibition: 21%

Structure (SMILES): C#CCOCCOCCOC(=O)NC(c1ccc(N2CCNCC2)cc1)P(=O)(Oc1ccccc1)Oc1ccccc1 (stereo unspecified)
- inhibition: 25%

Structure (SMILES): CN(C)C(=O)Nc1ccc(C(NC(=O)OCc2ccccc2)P(=O)(Oc2ccccc2)Oc2ccccc2)cc1 (stereo unspecified)
- inhibition: 22%

Structure (SMILES): N=C(N)c1ccc(C(NC(=O)OCc2ccccc2)P(=O)(Oc2ccccc2)Oc2ccccc2)cc1 (stereo unspecified)
- inhibition: 30%

Structure (SMILES): COC(=O)NC(c1cccc(N)c1)P(=O)(Oc1ccc(NC(C)=O)cc1)Oc1ccc(NC(C)=O)cc1 (stereo unspecified)
- inhibition: 12%

Structure (SMILES): CC(C)CC(NC(=O)OCc1ccccc1)P(=O)(Oc1ccccc1)Oc1ccccc1 (stereo unspecified)
- inhibition: 4%

Structure (SMILES): N=C(N)N1CCC(C(NC(=O)c2cccnc2)P(=O)(Oc2ccccc2)Oc2ccccc2)CC1 (stereo unspecified)
- inhibition: 13%

Structure (SMILES): CN(C)C(=O)Nc1ccc(CC(NC(=O)OCc2ccccc2)P(=O)(Oc2ccccc2)Oc2ccccc2)cc1 (stereo unspecified)
- inhibition: 9%

Structure (SMILES): O=C(NC(CC1CCNCC1)P(=O)(Oc1ccccc1)Oc1ccccc1)OCc1ccccc1 (stereo unspecified)
- inhibition: 16%

Structure (SMILES): C#CCCCOC(=O)NC(Cc1ccc(NC(=N)N)cc1)P(=O)(Oc1ccccc1)Oc1ccccc1 (stereo unspecified)
- inhibition: 23%

Structure (SMILES): CC(C)C[C@H](NC(=O)OCc1ccccc1)C(=O)NC(Cc1ccc(O)cc1)P(=O)(Oc1ccccc1)Oc1ccccc1 (stereo partly specified)
- inhibition: < 1%

Structure (SMILES): N=C(N)Nc1ccc(C(NS(=O)(=O)c2ccccc2)P(=O)(Oc2ccccc2)Oc2ccccc2)cc1 (stereo unspecified)
- inhibition: 29%

Structure (SMILES): N=C(N)Nc1ccc(CC(NC(=O)OCCC(F)(F)C(F)(F)C(F)(F)C(F)(F)C(F)(C(F)(F)F)C(F)(F)F)P(=O)(Oc2ccccc2)Oc2ccccc2)cc1 (stereo unspecified)
- inhibition: 55%

Structure (SMILES): COC(=O)NC(c1ccc(NC(=O)C(F)(F)F)cc1)P(=O)(Oc1ccccc1)Oc1ccccc1 (stereo unspecified)
- inhibition: 64%
